Data reported in ChEMBL document CHEMBL1132831, “Synthesis and characterization of a potent and selective protein tyrosine phosphatase inhibitor, 2” (Bioorg Med Chem Lett, 2000).

target: T1, Receptor-type tyrosine-protein phosphatase C (Homo sapiens, UniProt P08575); experiment: The compound was evaluated for its inhibitory activity towards Protein tyrosine phosphatase of CD45
T1 sequence (P08575 whole entry): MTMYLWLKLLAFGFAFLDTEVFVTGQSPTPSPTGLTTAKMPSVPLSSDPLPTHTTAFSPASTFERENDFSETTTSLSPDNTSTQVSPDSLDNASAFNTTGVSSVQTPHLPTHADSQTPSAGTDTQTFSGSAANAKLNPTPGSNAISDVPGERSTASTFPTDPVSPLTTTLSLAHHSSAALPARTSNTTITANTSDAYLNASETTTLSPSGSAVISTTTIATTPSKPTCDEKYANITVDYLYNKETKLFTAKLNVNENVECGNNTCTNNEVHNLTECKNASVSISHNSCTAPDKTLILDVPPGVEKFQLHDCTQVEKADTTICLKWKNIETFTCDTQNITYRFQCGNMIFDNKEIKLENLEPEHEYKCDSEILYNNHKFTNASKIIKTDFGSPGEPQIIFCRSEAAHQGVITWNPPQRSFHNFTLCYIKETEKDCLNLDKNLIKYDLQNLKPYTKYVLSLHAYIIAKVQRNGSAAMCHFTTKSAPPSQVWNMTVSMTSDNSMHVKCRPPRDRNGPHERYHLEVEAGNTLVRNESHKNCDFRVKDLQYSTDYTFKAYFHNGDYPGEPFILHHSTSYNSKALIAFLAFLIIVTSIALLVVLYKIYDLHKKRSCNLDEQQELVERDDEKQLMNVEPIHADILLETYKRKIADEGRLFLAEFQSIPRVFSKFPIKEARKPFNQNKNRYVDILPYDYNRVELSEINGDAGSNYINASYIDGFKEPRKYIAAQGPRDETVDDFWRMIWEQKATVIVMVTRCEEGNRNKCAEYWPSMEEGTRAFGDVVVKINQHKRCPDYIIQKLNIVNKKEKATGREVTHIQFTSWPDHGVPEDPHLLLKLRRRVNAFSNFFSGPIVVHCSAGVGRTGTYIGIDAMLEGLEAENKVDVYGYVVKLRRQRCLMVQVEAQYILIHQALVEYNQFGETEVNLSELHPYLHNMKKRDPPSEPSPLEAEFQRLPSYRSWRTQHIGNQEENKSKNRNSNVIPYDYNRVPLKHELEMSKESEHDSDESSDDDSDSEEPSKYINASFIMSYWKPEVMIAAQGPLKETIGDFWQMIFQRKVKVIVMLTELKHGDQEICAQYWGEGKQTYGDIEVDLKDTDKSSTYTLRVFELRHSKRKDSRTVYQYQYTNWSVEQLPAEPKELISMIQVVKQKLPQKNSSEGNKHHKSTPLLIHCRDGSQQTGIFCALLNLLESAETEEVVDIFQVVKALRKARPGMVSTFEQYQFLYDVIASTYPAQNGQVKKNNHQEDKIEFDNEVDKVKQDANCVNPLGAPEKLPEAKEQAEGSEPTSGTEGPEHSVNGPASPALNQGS
Outline: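 Commercial enzyme with 1 mM p-nitrophenyl phosphate in 25 mM MOPS pH 6.5, 5 mM EDTA, 1 mM dithiothreitol. Compound was tested at various concentrations from 30 nM, with a 30 min incubation at 37 °C. The reaction was stopped with 1 N NaOH and read at 405 nm. IC50 was obtained by nonlinear regression curve fitting.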

| IC50 [µM] | Compound |
| --- | --- |
| 380 | Cc1ccnc(C[S+]([O-])c2nc3ccc(OC(C)C)cc3[nH]2)c1 (configuration not stated) |
| 80.5 | CSc1ccnc(C[S+]([O-])c2nc3ccc(OC4CCCCC4)cc3[nH]2)c1 (configuration not stated) |
| 0.28 | CSc1ccnc(C[S+]([O-])c2nc3cc(OC(C)C)ccc3[nH]2)c1 (configuration not stated) |
| > 1000 | CSc1ccnc(CSc2nc3ccc(OC(C)C)cc3[nH]2)c1 |
| 120 | CC(C)Oc1ccc2[nH]c([S+]([O-])Cc3ccccn3)nc2c1 (configuration not stated) |

system: not listed separately; experiment: The compound was evaluated for its inhibitory effect of dual specificity phosphatases of VHR
Outline: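 Bacterially expressed GST-VHR fusion protein with 1 mM p-nitrophenyl phosphate in 25 mM MOPS pH 6.5, 5 mM EDTA, 1 mM dithiothreitol. Compound was present at various concentrations from 30 nM during 30 min at 37 °C. NaOH was then added and absorbance read at 405 nm. IC50 was derived by nonlinear regression.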

| IC50 [µM] | Compound |
| --- | --- |
| 50.2 | CSc1ccnc(C[S+]([O-])c2nc3cc(OC(C)C)ccc3[nH]2)c1 (configuration not stated) |
| 106 | VANADATE |
